Reference: ChEMBL document CHEMBL1208671, “Small structural changes of pentacyclic lupane type triterpenoid derivatives lead to significant differences in their anticancer properties” (Eur J Med Chem, 2010)
Active and inactive are the calls of the source. The calls are words filed in the database; no cut-off is given here.

Tests used:
HT-29 [1] = assay: Induction of apoptosis in human HT-29 cells assessed as DNA fragmentation at IC90 concentration after 24 hrs using ethidium bromide staining by DNA gel electrophoresis; format: functional, cell-based
How it was run: (§1)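 RPMI 1640 cultures (10 % heat-inactivated FBS, 37°C, 5 % CO2) were exposed to the IC90 concentration for 24 h. For trypan blue exclusion, cells excluding the dye were scored as viable or early apoptotic and blue cells as necrotic. DNA was run on agarose gels, where internucleosomal laddering (180 bp multiples) indicates apoptosis and a smear indicates necrosis.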

HT-29 [2] = assay: Induction of apoptosis in human HT-29 cells at IC90 concentration after 48 hrs using annexin V and propidium iodide staining by FACS analysis relative to control; format: functional
HT-29 [3] = assay: Cytotoxicity against human HT-29 cells after 96 hrs by SRB colorimetric assay; format: functional, cell-based; conditions: HT-29, 96 h
How it was run: (§2)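 Cells kept as monolayers in RPMI 1640 with 10 % heat-inactivated FBS and 1 % penicillin/streptomycin, 37°C, 5 % CO2, seeded at optimal density. Exponentially growing cells exposed to compound for 96 h, fixed with 10 % TCA, stained with sulforhodamine B for 30 min, washed with 1 % acetic acid, bound dye dissolved in 10 mM Tris base, OD read at 570 nm. IC50 estimated from semi-log dose-response curves versus untreated controls.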

SW-1736 = assay: Cytotoxicity against human SW1736 cells after 96 hrs by SRB colorimetric assay; format: functional, cell-based; conditions: SW-1736, 96 h; how it was run: as §2
A2780 = assay: Cytotoxicity against human A2780 cells after 96 hrs by SRB colorimetric assay; format: functional, cell-based; conditions: A2780, 96 h; how it was run: as §2
A-431 = assay: Cytotoxicity against human A431 cells after 96 hrs by SRB colorimetric assay; format: functional, cell-based; conditions: A-431, 96 h; how it was run: as §2
MCF7 = assay: Cytotoxicity against human MCF7 cells after 96 hrs by SRB colorimetric assay; format: functional, cell-based; conditions: MCF7, 96 h; how it was run: as §2
A549 = assay: Cytotoxicity against human A549 cells after 96 hrs by SRB colorimetric assay; format: functional, cell-based; conditions: A549, 96 h; how it was run: as §2
[4] = Cytotoxicity against human 518A2 cells after 96 hrs by SRB colorimetric assay; format: functional, cell-based; conditions: 518A2, 96 h; how it was run: as §2
[5] = Cytotoxicity against human A253 cells after 96 hrs by SRB colorimetric assay; format: functional, cell-based; conditions: A253, 96 h; how it was run: as §2
HT-29 [6] = assay: Induction of apoptosis in human HT-29 cells assessed as upregulation of caspase 9 activity at IC90 concentration after 6 hrs; format: functional, cell-based
How it was run: (§3)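 HT-29 monolayers were kept in RPMI 1640 with 10 % heat-inactivated FBS and 1 % penicillin/streptomycin at 37°C in 5 % CO2. Cells were exposed to the test agent, and caspase-2, -3, -8 and -9 activities were measured after 2, 6 and 24 h.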

HT-29 [7] = assay: Cell cycle arrest in human HT-29 cells assessed as accumulation at G1 phase at IC90 concentration after 48 hrs using propidium iodide staining by flow cytometry; format: functional
How it was run: (§4)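 Exponentially growing cells were exposed to the IC90 concentration for 24 and 48 h. Cell-cycle phase distribution, including the sub-G1 apoptotic peak, was compared with untreated controls at each time.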

HT-29 [8] = assay: Cell cycle arrest in human HT-29 cells assessed as accumulation at subG1 phase at IC90 concentration after 48 hrs using propidium iodide staining by flow cytometry; format: functional; how it was run: as §4
HT-29 [9] = assay: Induction of apoptosis in human HT-29 cells assessed as upregulation of caspase 8 activity at IC90 concentration after 6 hrs; format: functional, cell-based; how it was run: as §3
HT-29 [10] = assay: Induction of apoptosis in human HT-29 cells assessed as upregulation of caspase 2 activity at IC90 concentration after 6 hrs; format: functional, cell-based; how it was run: as §3
HT-29 [11] = assay: Induction of apoptosis in human HT-29 cells assessed as upregulation of caspase 2 activity at IC90 concentration after 24 hrs; format: functional, cell-based; how it was run: as §3
HT-29 [12] = assay: Cell cycle arrest in human HT-29 cells assessed as accumulation at G2/M phase at IC90 concentration after 48 hrs using propidium iodide staining by flow cytometry; format: functional; how it was run: as §4
HT-29 [13] = assay: Induction of apoptosis in human HT-29 cells assessed as upregulation of caspase 3 activity at IC90 concentration after 6 hrs; format: functional, cell-based; how it was run: as §3
HT-29 [14] = assay: Induction of apoptosis in human HT-29 cells assessed as upregulation of caspase 9 activity at IC90 concentration after 24 hrs; format: functional, cell-based; how it was run: as §3
HT-29 [15] = assay: Induction of apoptosis in human HT-29 cells assessed as upregulation of caspase 2 activity at IC90 concentration after 2 hrs; format: functional, cell-based; how it was run: as §3
HT-29 [16] = assay: Induction of apoptosis in human HT-29 cells assessed as programmed cell death at IC90 concentration after 24 hrs by trypan blue exclusion test; format: functional, cell-based; how it was run: as §1
HT-29 [17] = assay: Cell cycle arrest in human HT-29 cells assessed as accumulation at S phase at IC90 concentration after 48 hrs using propidium iodide staining by flow cytometry; format: functional; how it was run: as §4
HT-29 [18] = assay: Induction of apoptosis in human HT-29 cells assessed as upregulation of caspase 8 activity at IC90 concentration after 24 hrs; format: functional, cell-based; how it was run: as §3
HT-29 [19] = assay: Induction of apoptosis in human HT-29 cells assessed as upregulation of caspase 3 activity at IC90 concentration after 2 hrs; format: functional, cell-based; how it was run: as §3
HT-29 [20] = assay: Cell cycle arrest in human HT-29 cells assessed as accumulation at G2/M phase at IC90 concentration after 24 hrs using propidium iodide staining by flow cytometry; format: functional; how it was run: as §4
HT-29 [21] = assay: Cell cycle arrest in human HT-29 cells assessed as accumulation at G1 phase at IC90 concentration after 24 hrs using propidium iodide staining by flow cytometry; format: functional; how it was run: as §4
HT-29 [22] = assay: Induction of apoptosis in human HT-29 cells assessed as upregulation of caspase 8 activity at IC90 concentration after 2 hrs; format: functional, cell-based; how it was run: as §3
HT-29 [23] = assay: Induction of apoptosis in human HT-29 cells assessed as upregulation of caspase 3 activity at IC90 concentration after 24 hrs; format: functional, cell-based; how it was run: as §3
HT-29 [24] = assay: Induction of apoptosis in human HT-29 cells assessed as upregulation of caspase 9 activity at IC90 concentration after 2 hrs; format: functional, cell-based; how it was run: as §3
HT-29 [25] = assay: Cell cycle arrest in human HT-29 cells assessed as accumulation at S phase at IC90 concentration after 24 hrs using propidium iodide staining by flow cytometry; format: functional; how it was run: as §4
HT-29 [26] = assay: Cell cycle arrest in human HT-29 cells assessed as accumulation at subG1 phase at IC90 concentration after 24 hrs using propidium iodide staining by flow cytometry; format: functional; how it was run: as §4

Row | SMILES | Activity (HT-29 [1]) | Activity (HT-29 [2]) | IC50 (HT-29 [3]) [µM] | IC50 (SW-1736) [µM] | IC50 (A2780) [µM] | IC50 (A-431) [µM] | IC50 (MCF7) [µM] | IC50 (A549) [µM] | IC50 [4] [µM] | IC50 [5] [µM] | further results
1 | C=C(C)[C@@H]1CC[C@]2(C(=O)O)CC[C@]3(C)[C@H](CC[C@@H]4[C@@]5(C)CC[C@H](O)C(C)(C)[C@@H]5CC[C@]43C)[C@@H]12 | Active | Active | – | – | – | – | – | – | – | – | –
2 | C=C(C)[C@@H]1CC[C@]2(C(=O)OCC(CO)CO)CC[C@]3(C)[C@H](CC[C@@H]4[C@@]5(C)CC[C@H](O)C(C)(C)[C@@H]5CC[C@]43C)[C@@H]12 | – | – | > 100 | > 100 | > 100 | > 100 | > 100 | > 100 | > 100 | > 100 | –
3 | C=C(C)[C@@H]1CC[C@]2(C(=O)OCC(N)(CO)CO)CC[C@]3(C)[C@H](CC[C@@H]4[C@@]5(C)CCC(=O)C(C)(C)[C@@H]5CC[C@]43C)[C@@H]12 | Active | 20% | 9.44 | 10.1 | 10 | 10.1 | 10.6 | 10.8 | 10.8 | 10.5 | Activity (HT-29 [6]): inactive; Activity (HT-29 [7]): inactive; Activity (HT-29 [8]): inactive; Activity (HT-29 [9]): inactive; Activity (HT-29 [10]): inactive; Activity (HT-29 [11]): inactive; Activity (HT-29 [12]): inactive; Activity (HT-29 [13]): inactive; Activity (HT-29 [14]): inactive; Activity (HT-29 [15]): Active; Activity (HT-29 [16]): Active; Activity (HT-29 [17]): inactive; Activity (HT-29 [18]): inactive
4 | C=C(C)[C@@H]1CC[C@]2(C(=O)OCC(N)(CO)CO)CC[C@]3(C)[C@H](CC[C@@H]4[C@@]5(C)CC[C@H](O)C(C)(C)[C@@H]5CC[C@]43C)[C@@H]12 | – | – | 8.9 | > 100 | 3.46 | 3.61 | > 100 | > 100 | > 100 | > 100 | –
5 | C=C(C)[C@@H]1CC[C@]2(C(=O)O)CC[C@]3(C)[C@H](CC[C@@H]4[C@@]5(C)CC[C@H](OC(C)=O)C(C)(C)[C@@H]5CC[C@]43C)[C@@H]12 | – | – | 16.1 | 7.3 | 19 | 10.7 | 11.1 | 6.73 | 4.65 | 11.8 | –
6 | C=C(C)[C@@H]1CC[C@]2(C(=O)O)CC[C@]3(C)[C@H](CC[C@@H]4[C@@]5(C)CCC(=O)C(C)(C)[C@@H]5CC[C@]43C)[C@@H]12 [BETUNOLIC ACID] | – | – | 10 | 3.05 | 2.98 | 3.26 | 10.4 | 10.1 | 10.4 | 10.1 | –
7 | C=C(C)[C@@H]1CC[C@]2(C(=O)NC(CO)(CO)CO)CC[C@]3(C)[C@H](CC[C@@H]4[C@@]5(C)CC[C@H](O)C(C)(C)[C@@H]5CC[C@]43C)[C@@H]12 | – | – | > 100 | > 100 | > 100 | > 100 | > 100 | > 100 | > 100 | > 100 | –
8 | C=C(C)[C@@H]1CC[C@]2(C(=O)NC(CO)(CO)CO)CC[C@]3(C)[C@H](CC[C@@H]4[C@@]5(C)CC[C@H](OC(C)=O)C(C)(C)[C@@H]5CC[C@]43C)[C@@H]12 | – | – | 10 | 10.2 | 10.1 | 10.3 | 29.4 | 30.5 | 29.6 | 29.5 | –
9 | C=C(C)[C@@H]1CC[C@]2(C(=O)OCC(N)(CO)CO)CC[C@]3(C)[C@H](CC[C@@H]4[C@@]5(C)CC[C@H](OC(C)=O)C(C)(C)[C@@H]5CC[C@]43C)[C@@H]12 | Active | 20% | 2.45 | 3.73 | 3.62 | 2.54 | 2.76 | 3.44 | 2.87 | 2.02 | Activity (HT-29 [7]): 18.07%; Activity (HT-29 [8]): 60.66%; Activity (HT-29 [10]): Active; Activity (HT-29 [11]): inactive; Activity (HT-29 [19]): inactive; Activity (HT-29 [12]): 7.6%; Activity (HT-29 [20]): 16.39%; Activity (HT-29 [21]): 38.41%; Activity (HT-29 [14]): inactive; Activity (HT-29 [22]): inactive; Activity (HT-29 [15]): inactive; Activity (HT-29 [23]): inactive; Activity (HT-29 [16]): Active; Activity (HT-29 [17]): 13.85%; Activity (HT-29 [24]): inactive; Activity (HT-29 [25]): 19.83%; Activity (HT-29 [18]): inactive; Activity (HT-29 [26]): 25.11%
